From ChEMBL document CHEMBL1132207, “Homology modeling of gelatinase catalytic domains and docking simulations of novel sulfonamide inhibitors” (J Med Chem, 1999)

Key:
[1] = biological target: Matrix metalloproteinase-9 (Homo sapiens, UniProt P14780); assay: Inhibitory activity against Matrix metalloprotease-9 (concentration required for 50% inhibition of enzyme activity)
Procedure, shortened: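 Substrate added from a 1 mM DMSO stock, reaction 60 min, stopped with 3% acetic acid. Fluorescence read at ex 320/em 405 nm. Mean of two assays; IC50 taken as 50% inhibition.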

[2] = biological target: 72 kDa type IV collagenase (Homo sapiens, UniProt P08253)
72 kDa type IV collagenase, sequence (P08253 whole entry): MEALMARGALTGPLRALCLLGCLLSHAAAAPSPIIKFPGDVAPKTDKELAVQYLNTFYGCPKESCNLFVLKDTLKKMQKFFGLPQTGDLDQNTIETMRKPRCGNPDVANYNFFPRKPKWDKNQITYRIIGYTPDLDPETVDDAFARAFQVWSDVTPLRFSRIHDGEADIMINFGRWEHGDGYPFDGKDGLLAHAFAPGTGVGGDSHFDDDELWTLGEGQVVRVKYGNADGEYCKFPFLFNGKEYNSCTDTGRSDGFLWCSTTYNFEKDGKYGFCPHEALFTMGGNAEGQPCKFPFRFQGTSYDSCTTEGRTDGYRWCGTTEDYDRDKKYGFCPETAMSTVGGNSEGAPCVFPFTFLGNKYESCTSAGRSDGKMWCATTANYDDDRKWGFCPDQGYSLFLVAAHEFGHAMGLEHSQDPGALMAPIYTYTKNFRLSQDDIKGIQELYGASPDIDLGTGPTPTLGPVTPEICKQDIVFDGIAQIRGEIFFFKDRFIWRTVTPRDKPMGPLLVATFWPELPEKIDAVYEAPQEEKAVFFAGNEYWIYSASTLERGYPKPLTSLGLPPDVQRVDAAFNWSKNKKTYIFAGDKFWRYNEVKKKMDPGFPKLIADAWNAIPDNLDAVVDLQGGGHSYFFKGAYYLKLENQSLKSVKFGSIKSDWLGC

Matrix metalloproteinase-9, sequence (P14780 whole entry): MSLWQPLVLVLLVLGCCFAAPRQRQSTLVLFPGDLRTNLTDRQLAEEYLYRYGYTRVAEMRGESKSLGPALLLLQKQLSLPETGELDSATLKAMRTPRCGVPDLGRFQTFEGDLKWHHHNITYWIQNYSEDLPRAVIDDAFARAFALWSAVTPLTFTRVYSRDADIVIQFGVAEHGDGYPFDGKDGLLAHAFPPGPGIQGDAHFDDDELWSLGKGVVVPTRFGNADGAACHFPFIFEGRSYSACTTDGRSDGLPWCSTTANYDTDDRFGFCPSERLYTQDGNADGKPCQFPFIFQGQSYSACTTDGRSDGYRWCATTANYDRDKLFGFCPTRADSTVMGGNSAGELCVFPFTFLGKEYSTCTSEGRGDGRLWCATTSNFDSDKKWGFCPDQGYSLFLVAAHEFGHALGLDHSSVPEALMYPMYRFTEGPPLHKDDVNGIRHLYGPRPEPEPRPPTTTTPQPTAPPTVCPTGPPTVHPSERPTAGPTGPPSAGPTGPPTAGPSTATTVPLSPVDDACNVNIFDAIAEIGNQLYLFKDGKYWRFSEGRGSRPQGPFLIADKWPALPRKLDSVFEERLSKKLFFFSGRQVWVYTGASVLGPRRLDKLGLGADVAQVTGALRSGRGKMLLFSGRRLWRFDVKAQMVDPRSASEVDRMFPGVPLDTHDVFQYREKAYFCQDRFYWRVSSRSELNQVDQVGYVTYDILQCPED

SMILES | IC50 [1] [nM] | IC50 [2] [nM]
CCCCc1ccc(C#Cc2ccc(S(=O)(=O)N[C@H](Cc3c[nH]c4ccccc34)C(=O)O)s2)cc1 | 2700 | 
Cc1ccc(C#Cc2ccc(S(=O)(=O)N[C@@H](C(=O)O)C(C)C)s2)cc1 | 24 | 5.9
CCCCOc1ccc(C#Cc2ccc(S(=O)(=O)N[C@@H](C(=O)O)C(C)C)s2)cc1 | 210 | 4.7
CC(C)[C@@H](NS(=O)(=O)c1ccc(C#Cc2ccc(Oc3ccccc3)cc2)s1)C(=O)O | 260 | 18
COc1ccc(C#Cc2ccc(S(=O)(=O)N[C@H](Cc3c[nH]c4ccccc34)C(=O)O)cc2)cc1 | 8.2 | 0.65
Cc1ccc(C#Cc2ccc(S(=O)(=O)N[C@H](Cc3c[nH]c4ccccc34)C(=O)O)s2)cc1 [S-3304] | 9.6 | 
CCc1ccc(C#Cc2ccc(S(=O)(=O)N[C@@H](C(=O)O)C(C)C)s2)cc1 | 4.4 | 4.8
COc1ccc(C#Cc2ccc(S(=O)(=O)N[C@H](Cc3c[nH]c4ccccc34)C(=O)O)cc2[N+](=O)[O-])cc1 | 1900 | 33
CCc1ccc(C#Cc2ccc(S(=O)(=O)N[C@H](Cc3c[nH]c4ccccc34)C(=O)O)s2)cc1 | 7.3 | 
CC(C)[C@H](C(=O)O)N(C)S(=O)(=O)c1ccc(-c2nnn(-c3ccccc3)n2)cc1 | 870 | 
CCCCc1ccc(C#Cc2ccc(S(=O)(=O)N[C@@H](C(=O)O)C(C)C)s2)cc1 | 210 | 5.4
CCCCOc1ccc(C#Cc2ccc(S(=O)(=O)N[C@H](Cc3c[nH]c4ccccc34)C(=O)O)s2)cc1 | 2000 | 

Second part, the compound after the results:

IC50 [1] [nM] | IC50 [2] [nM] | SMILES
1700 | 81 | Cc1ccccc1C#Cc1ccc(S(=O)(=O)N[C@H](Cc2c[nH]c3ccccc23)C(=O)O)s1
2700 |  | O=C(O)[C@@H](Cc1ccccc1)NS(=O)(=O)c1ccc(-c2ccccc2)cc1
2300 |  | O=C(O)[C@@H](Cc1c[nH]c2ccccc12)NS(=O)(=O)c1ccc(C#Cc2ccc(Oc3ccccc3)cc2)s1
> 20000 | 7100 | O=C(O)[C@@H](Cc1ccccc1)NS(=O)(=O)c1ccc(Br)cc1
12 | 4.4 | O=C(O)[C@@H](Cc1ccccc1)NS(=O)(=O)c1ccc(-c2ccc(-c3ccccc3)cc2)cc1
72 |  | CC(C)[C@@H](NS(=O)(=O)c1ccc(-c2nnn(-c3ccccc3)n2)cc1)C(=O)O
> 20000 | > 20000 | O=C(O)[C@@H](Cc1c[nH]c2ccccc12)NS(=O)(=O)c1cccc2ccccc12
340 | 20 | O=C(O)[C@@H](Cc1ccccc1)NS(=O)(=O)c1ccc(C#Cc2ccccc2)cc1
> 20000 | 500 | O=C(O)[C@@H](Cc1c[nH]c2ccccc12)NS(=O)(=O)c1ccc2ccccc2c1
> 20000 |  | O=C(N[C@H](Cc1ccccc1)C(=O)O)c1ccc(-c2ccccc2)cc1
